Data reported in ChEMBL document CHEMBL4699606, “New type of anti-influenza agents based on benzo[d][1,3]dithiol core” (Bioorg Med Chem Lett, 2020).
pIC50: −log10 of the molar value. Calls of active or inactive are those of the source. The calls are words filed in the database; no cut-off is given here.

Key:
[1] = Antiviral activity against Influenza A virus (A/California/07/09(H1N1))pdm09 infected in MDCK cells assessed as reduction in viral replication preincubated with compound for 1 hr followed by viral infection and measured after viral cultivation for 48 hrs by hemagglutination test; format: functional, cell-based, Influenza A virus (A/California/07/2009(H1N1))
[2] = Cytotoxicity against dog MDCK cells assessed as reduction in cell viability by MTT assay; format: cell-based, Canis lupus familiaris
[3] = Selectivity index, ratio of CC50 for dog MDCK cells to IC50 for Influenza A virus (A/California/07/09(H1N1)) pdm09 infected in MDCK cells; format: toxicity, cell-based; conditions: read-out: Ratio CC50/IC50
[4] = system: MDCK; assay: Antiviral activity against Influenza A virus (A/California/07/09(H1N1))pdm09 infected in MDCK cells assessed as suppression of viral replication at early stage of viral cycle after 2 hpi by time of addition assay; format: functional, cell-based; conditions: Influenza A virus (A/California/07/2009(H1N1)), time 2.0 hrs
In short: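 Time-of-addition study in MDCK cells. Compound added at set times relative to infection (time 0 = moment of infection). Read-out was the infectious activity of viral progeny, assayed in MDCK cells.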

[5] = system: Influenza A virus (A/California/07/2009(H1N1)); assay: Inhibition of Influenza A virus (A/California/07/09(H1N1))pdm09 hemagglutinin receptor binding activity
[6] = system: Influenza A virus (A/California/07/2009(H1N1)); assay: Anti-membranotropic activity against Influenza A virus (A/California/07/09(H1N1))pdm09 hemagglutinin assessed as inhibition of HA-driven chicken erythrocytes membrane fusion incubated for 30 mins by fusogenic activity assay
In short: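 Compound mixed with virus and held 30 min at room temperature, then combined with 0.75% chicken erythrocytes at +4 °C. Fusion was triggered with MES buffer at pH 5.0. After erythrocytes sedimented, haemoglobin released by membrane lysis was read as optical density at 405 nm.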

Compound | pIC50 [1] | CC50 [2] | selectivity ratio [3] | Activity [4] | inhibition [5] | inhibition [6]
CC(=O)Nc1cc(C(F)(F)F)cc2sc(=O)sc12 | 4.42 | 95 µM | 3 |  |  | 
O=C(CN1CCCCC1)Nc1cc(C(F)(F)F)cc2sc(=O)sc12 | 4.74 | 532 µM | 29 | Active | inactive | Dose-dependent effect
O=C(CN1CCOCC1)Nc1cc(C(F)(F)F)cc2sc(=O)sc12 | 5.30 | 13 µM | 3 |  |  | 
O=C(Nc1cc(C(F)(F)F)cc2sc(=O)sc12)C(F)(F)F | 6.70 | 2.2 µM | 12 |  |  | 
O=C(CCN1CCCCC1)Nc1cc(C(F)(F)F)cc2sc(=O)sc12 | < 4.55 | 34 µM | 1 |  |  | 
CC(N)C12CC3CC(CC(C3)C1)C2 (stereo not given) [RIMANTADINE] | 4.39 |  | 9 |  |  | 
O=C(CCN1CCCC1)Nc1cc(C(F)(F)F)cc2sc(=O)sc12 | 5.22 | 75 µM | 12 |  |  | 
O=C(CCN1CCOCC1)Nc1cc(C(F)(F)F)cc2sc(=O)sc12 | 5.05 | 104 µM | 11 |  |  | 
NC(=O)c1ncn([C@@H]2O[C@H](CO)[C@@H](O)[C@H]2O)n1 [RIBAVIRIN] | 4.36 | > 2130 µM | 48 |  |  | 
Nc1cc(C(F)(F)F)cc2sc(=O)sc12 | 4.72 | 212 µM | 11 |  |  | 
O=C(CN1CCCC1)Nc1cc(C(F)(F)F)cc2sc(=O)sc12 | 3.72 | > 829 µM | 4 |  |  | 
